# Source: ChEMBL document CHEMBL1142490, “2-Phenyl-imidazo[1,2-a]pyridine compounds containing hydrophilic groups as potent and selective ligands for peripheral benzodiazepine receptors: synthesis, binding affinity and electrophysiological studies” (J Med Chem, 2008)
# Several values for one entry are separate records, joined by “and”; a condition that tells them apart may be missing. Equal values may be shown once. Activity calls are given as the source filed them. The calls are words filed in the database; no cut-off is given here.
# How the values were obtained:
# [1] = Displacement of [3H]flunitrazepam from central benzodiazepine receptor in Sprague-Dawley rat cerebral cortex membrane by liquid scintillation counting; type: tissue-based
# Summary of the method: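 Rat cortical membranes in 50 mM Tris-HCl, pH 7.4, 0.4–0.5 mg protein. Incubated with [3H]flunitrazepam (0.5 nM final) for 60 min at 0 °C. Filtration, then scintillation counting. Nonspecific binding defined with 5 µM diazepam. Ki from three experiments in duplicate.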
# Translocator protein = Translocator protein (Rattus norvegicus, UniProt P16257); experiment: Displacement of [3H]PK11195 from peripheral benzodiazepine receptor in Sprague-Dawley rat cerebral cortex membrane by liquid scintillation counting; type: tissue-based
# Translocator protein, sequence (P16257 whole entry, looked up): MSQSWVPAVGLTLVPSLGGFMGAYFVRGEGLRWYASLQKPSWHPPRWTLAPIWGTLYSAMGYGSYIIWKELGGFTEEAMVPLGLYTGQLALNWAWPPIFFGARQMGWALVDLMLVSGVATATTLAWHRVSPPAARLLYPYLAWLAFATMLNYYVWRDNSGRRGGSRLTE
# Summary of the method: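 Rat cerebral cortex membranes are washed in PBS, pH 7.4. Incubation with [3H]-ligand (1 nM final), 0.15–0.20 mg protein, 90 min. Filtration on PEI-presoaked GF/B filters, then scintillation counting. Nonspecific binding defined with 10 µM unlabelled ligand. Ki from three experiments in duplicate.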
# [2] = molecular target: T1, GABA-A receptor; alpha-1/beta-2/gamma-2 (Homo sapiens) (UniProt P14867+P47870+P18507); experiment: Agonist activity at human recombinant GABAA alpha-1-beta-2-gamma-2L receptor expressed in Xenopus oocytes assessed as change in GABA-induced chloride current amplitude at 1 uM by voltage clamp technique; type: functional, cell-based; conditions: Oocyte
# Summary of the method: (§1)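 Xenopus oocytes (stage V–VI, defolliculated) are nuclear-injected with human α1, β2 and γ2L cDNAs (1:1:1) and recorded about 24 h later. Two-electrode voltage clamp at -70 mV, MBS perfusion, room temperature. […] Reported as percent change from control; 5–10 oocytes per concentration.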
# [3] = molecular target: T1, GABA-A receptor; alpha-1/beta-2/gamma-2 (Homo sapiens); experiment: Agonist activity at human recombinant GABAA alpha-1-beta-2-gamma-2L receptor expressed in Xenopus oocytes assessed as change in GABA-induced chloride current amplitude at 10 uM by voltage clamp technique; type: functional, cell-based; conditions: Oocyte; summary of the method: as §1
# [4] = molecular target: T1, GABA-A receptor; alpha-1/beta-2/gamma-2 (Homo sapiens); experiment: Agonist activity at human recombinant GABAA alpha-1-beta-2-gamma-2L receptor expressed in Xenopus oocytes assessed as inhibition of GABA-induced chloride current amplitude at 10 uM in presence of 10 uM flumazenil by voltage clamp technique; type: functional, cell-based; conditions: Oocyte
# Summary of the method: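 Two-electrode voltage clamp (-70 mV) of oocytes expressing human α1β2γ2L GABAA receptors. Percent change of GABA response by compound at 10 µM measured with and without flumazenil at 10 µM. Mean of four oocytes ± SEM.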
# Rattus norvegicus [5] = species on record: Rattus norvegicus; experiment: Selectivity ratio of Ki for central benzodiazepine receptor to Ki for peripheral benzodiazepine receptor in Sprague-Dawley rat cerebral cortex membrane; type: tissue-based
# Rattus norvegicus [6] = species on record: Rattus norvegicus; experiment: Agonist activity at GABAA alpha-1-beta-2-gamma-2L receptor in Sprague-Dawley rat hippocampal CA1 pyramidal neurons assessed as increase in miniature inhibitory postsynaptic current amplitude at 30 uM after 30 mins by whole-cell patch clamp technique; type: functional, tissue-based; conditions: Hippocampus
# Summary of the method: (§2)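 Coronal hippocampal slices (300 µm) from male Sprague-Dawley rats anesthetized with ketamine (250 mg/kg i.p.) are recovered in ACSF, 40 min at 34 °C, then 30 min at room temperature. Whole-cell recordings of mIPSCs from CA1 pyramidal neurons at -65 mV, CsCl-based internal with QX-314. Compound bath-perfused at 30 µM for 30 min. Readout is mIPSC amplitude or decay time versus the pre-drug control.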
# Rattus norvegicus [7] = species on record: Rattus norvegicus; experiment: Agonist activity at GABAA alpha-1-beta-2-gamma-2L receptor in Sprague-Dawley rat hippocampal CA1 pyramidal neurons assessed as increase in miniature inhibitory postsynaptic current decay time at 30 uM after 30 mins by whole-cell patch clamp technique; type: functional, tissue-based; conditions: Hippocampus; summary of the method: as §2
# Rattus norvegicus [8] = species on record: Rattus norvegicus; experiment: Agonist activity at GABAA alpha-1-beta-2-gamma-2L receptor in Sprague-Dawley rat hippocampal CA1 pyramidal neurons assessed as inhibition of miniature inhibitory postsynaptic current amplitude at 30 uM after 30 mins in presence of 1 uM finasteride by whole-cell patch clamp technique; type: functional, tissue-based; conditions: Hippocampus
# Summary of the method: (§3)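 Rat hippocampal slices, whole-cell mIPSC recording from CA1 pyramidal neurons at -65 mV. Compound (30 µM) co-applied with finasteride (1 µM) for 30 min. Change in mIPSC amplitude or decay averaged over a 3 min period and given as mean percent change, n = 6.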
# Rattus norvegicus [9] = species on record: Rattus norvegicus; experiment: Agonist activity at GABAA alpha-1-beta-2-gamma-2L receptor in Sprague-Dawley rat hippocampal CA1 pyramidal neurons assessed as inhibition of miniature inhibitory postsynaptic current decay time at 30 uM after 30 mins in presence of 1 uM finasteride by whole-cell patch clamp technique; type: functional, tissue-based; conditions: Hippocampus; summary of the method: as §3
Structure (SMILES),Ki [1] [nM],Ki (Translocator protein) [nM],Activity [2],Activity [3] [%],Activity [4],Ratio Ki (Rattus norvegicus [5]),Activity (Rattus norvegicus [6]),Activity (Rattus norvegicus [7]),Activity (Rattus norvegicus [8]),Activity (Rattus norvegicus [9])
CCCCN(C)C(=O)Cc1c(-c2ccc(OC)cc2)nc2c(Cl)cc(Cl)cn12,> 10,0.73,24.8%,-16.5,–,–,–,–,–,–
COc1ccc(-c2nc3c(Cl)cc(Cl)cn3c2CC(=O)N(C)c2ccccc2)cc1,1000,0.23,-8.1%,-8,–,–,–,–,–,–
CCC(C)N(C)C(=O)c1cc2ccccc2c(-c2ccccc2Cl)n1 (configuration not stated) [PK-11195],> 10,–,4.9%,9.4,–,–,–,–,–,–
CCCN(CCC)C(=O)Cc1c(-c2ccc(Cl)c(N)c2)nc2c(Cl)cc(Cl)cn12 [listing 1 of 3 here],–,0.45,–,–,–,–,–,–,–,–
CCCN(CCC)C(=O)Cc1c(-c2ccc(N)cc2)nc2c(Cl)cc(Cl)cn12 [listing 1 of 3 here],246,2.22,–,–,–,–,–,–,–,–
CCCN(CCC)C(=O)Cc1c(-c2ccc(OC)cc2)nc2c(Cl)cc(Cl)cn12,> 10,0.31,8.8%,55.9,inactive,–,–,–,–,–
CCCN(CCC)C(=O)Cc1c(-c2ccc(Cl)cc2)nc2c(NC(=O)CN)cccn12,> 10,14.2,–,–,–,–,–,–,–,–
CCCN(CCC)C(=O)Cc1c(-c2ccc(N)cc2)nc2c(Cl)cc(Cl)cn12 [listing 2 of 3 here],1020,2.76,–,–,–,–,–,–,–,–
CCCCN(C)C(=O)Cc1c(-c2ccc(Cl)c([N+](=O)[O-])c2)nc2c(Cl)cc(Cl)cn12,–,0.3,-10.2%,-9.6,–,–,–,–,–,–
CN(C(=O)Cc1c(-c2nccs2)nc2c(Cl)cc(Cl)cn12)c1ccccc1,> 10,1.44,-1.2%,19.4,–,–,–,–,–,–
CCCN(CCC)C(=O)Cc1c(-c2nccs2)nc2c(Cl)cc(Cl)cn12,> 10,2.07,6.3%,60.6,–,–,–,–,–,–
CCCN(CCC)C(=O)Cc1c(-c2ccc(Cl)cc2)nc2c(NC(=O)CC(=O)O)cccn12,> 10,193,9.6%,19.8,–,–,–,–,–,–
CCCN(CCC)C(=O)Cc1c(-c2ccc(OC(=O)CCC(=O)OC)cc2)nc2c(Cl)cc(Cl)cn12,> 10,1.69,16.6%,37.5,–,–,–,–,–,–
CCCN(CCC)C(=O)Cc1c(-c2ccc(Cl)c(NC(=O)CCC(=O)O)c2)nc2c(Cl)cc(Cl)cn12,> 10,14.4,11.5%,10,–,–,–,–,–,–
CCCN(CCC)C(=O)Cc1c(-c2ccc(Cl)cc2)nc2c(NC(=O)CCCC(=O)O)cccn12,> 10,118,7.3%,-1.9,–,–,–,–,–,–
CCCCN(C)C(=O)Cc1c(-c2ccc(Cl)c(N)c2)nc2c(Cl)cc(Cl)cn12,535,0.78,–,–,–,686,–,–,–,–
CCCN(CCC)C(=O)Cc1c(-c2ccc(Cl)c(N)c2)nc2c(Cl)cc(Cl)cn12 [listing 2 of 3 here],> 10,0.33,–,–,–,–,–,–,–,–
CCCN(CCC)C(=O)Cc1c(-c2ccc(N)cc2)nc2c(Cl)cc(Cl)cn12 [listing 3 of 3 here],–,–,8.1% and 29.9%,–,–,–,–,–,–,–
CCCN(CCC)C(=O)Cc1c(-c2ccc(O)cc2)nc2c(Cl)cc(Cl)cn12,> 10,1.31,-3.9%,23.8,–,> 1000,–,–,–,–
CCCN(CCC)C(=O)Cc1c(-c2ccc(Cl)c([N+](=O)[O-])c2)nc2c(Cl)cc(Cl)cn12,> 10,0.24,14.9%,9.6,–,–,Active,Active,inactive,inactive
CN(C(=O)Cc1c(-c2ccc(O)cc2)nc2c(Cl)cc(Cl)cn12)c1ccccc1,5130,0.32,-5.9%,6.7,–,> 1000,–,–,–,–
CCCN(CCC)C(=O)Cc1c(-c2ccc(Cl)cc2)nc2c(NC(=O)CCC(=O)OCC)cccn12,> 10,0.86,–,–,–,–,–,–,–,–
CCCCN(C)C(=O)Cc1c(-c2ccc(Cl)c([N+](=O)[O-])c2)nc2c(Cl)cccn12,> 10,1.16,12.1%,-20,–,–,–,–,–,–
CCCCN(C)C(=O)Cc1c(-c2ccc(O)cc2)nc2c(Cl)cc(Cl)cn12,2930,0.87,7.9%,-23.6,–,–,–,–,–,–
CCCN(CCC)C(=O)Cc1c(-c2ccc([N+](=O)[O-])cc2)nc2c(Cl)cc(Cl)cn12,> 10,0.15,-4.2%,-16.6,–,–,–,–,–,–
CCCN(CCC)C(=O)Cc1c(-c2ccc(OC(=O)CN)cc2)nc2c(Cl)cc(Cl)cn12,> 10,1.52,26.6%,71,–,–,–,–,–,–
CCCN(CCC)C(=O)Cc1c(-c2ccc(Cl)c(N)c2)nc2c(Cl)cc(Cl)cn12 [listing 3 of 3 here],–,–,-6.2% and -2.9%,–,–,–,–,–,–,–
CCCCN(C)C(=O)Cc1c(-c2ccc(Cl)c(N)c2)nc2c(Cl)cccn12,194,1.04,9.5%,10.7,–,187,–,–,–,–
CCCN(CCC)C(=O)Cc1c(-c2ccc(Cl)cc2)nc2c(NC(=O)CCC(=O)O)cccn12,> 10,285,1.3%,12.3,–,–,–,–,–,–
